The campaign covered roughly 190,000 compounds. About 200 (0.11%) were called active.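 How the source made its calls: active means inhibition above 80%; inactive means the rest.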 Shown is part of a subset that was picked to be rich in actives.
Molecular target: Broad substrate specificity ATP-binding cassette transporter ABCG2 (Homo sapiens) (UniProt Q9UNQ0)
Assay: blockers of JC-1 export by ABCG2 – multiplex with ABCB1, IgMXP3 cells, flow cytometry, primary screen (AID 1325)
Settings: JC-1 efflux, at 6.6 µM, active compounds read high
Procedure, shortened: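 Test system: IgMXP3 (ABCG2) plus far-red-tagged CCRF-Adr (ABCB1) cells / Amount: 3 million cells/mL in well / Reagent: JC-1 transporter substrate / Timing: 10 min compound exposure, 25 °C / Signal: flow cytometry, 530 nm JC-1 signal / Read-out: percent efflux inhibition, scaled nicardipine 100% to DMSO 0% / Benchmarks: nicardipine as high control, DMSO as low control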

Chain of Broad substrate specificity ATP-binding cassette transporter ABCG2 (Homo sapiens) (Q9UNQ0 whole entry, looked up): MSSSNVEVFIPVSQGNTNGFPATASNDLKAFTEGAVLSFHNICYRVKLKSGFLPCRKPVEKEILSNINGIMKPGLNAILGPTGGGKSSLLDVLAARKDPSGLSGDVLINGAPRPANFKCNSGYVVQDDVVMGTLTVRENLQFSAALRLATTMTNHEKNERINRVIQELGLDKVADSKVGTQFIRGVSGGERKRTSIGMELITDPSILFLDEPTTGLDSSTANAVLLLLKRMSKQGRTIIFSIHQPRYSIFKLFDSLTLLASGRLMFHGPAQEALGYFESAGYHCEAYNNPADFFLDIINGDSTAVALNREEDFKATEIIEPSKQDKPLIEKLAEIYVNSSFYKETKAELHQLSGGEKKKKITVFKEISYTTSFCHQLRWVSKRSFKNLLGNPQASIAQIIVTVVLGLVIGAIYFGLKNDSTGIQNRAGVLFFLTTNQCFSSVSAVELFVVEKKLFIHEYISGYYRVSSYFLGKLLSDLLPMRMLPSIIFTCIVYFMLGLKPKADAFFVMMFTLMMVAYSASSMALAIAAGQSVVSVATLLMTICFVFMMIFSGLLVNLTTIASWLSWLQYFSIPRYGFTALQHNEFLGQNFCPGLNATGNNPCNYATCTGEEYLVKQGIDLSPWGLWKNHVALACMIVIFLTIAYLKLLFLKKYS

inhibition, active:
COc1ccc(C)cc1NC(=O)C(Sc1ccccc1)c1ccccc1 (stereo not given) 91.6%

inhibition, inactive:
CC(C)C(c1nnnn1C(C)(C)C)N1CCN(Cc2cccnc2)CC1 (stereo not given) 1.7%
O=C(NCCN1CCOCC1)Nc1cccc(Cl)c1 4.87%
Cc1ccc(NS(=O)(=O)c2cccs2)cc1S(=O)(=O)N1CCCCCC1 0.74%
Cn1c(CCC(=O)OCC(=O)NCc2ccccc2Cl)nc(=O)c2ccccc21 1.08%
CCSc1sc(CC)cc1C=O 3.95%
CC(C)n1c(-c2ccncc2)n[nH]c1=S 0.69%
CCCOC(=O)Nc1sc2c(c1C(=O)OCC)CCC2 31.4%
CC(CCn1cccn1)NC(=O)CCc1nnc(CCc2ccccc2)o1 (stereo not given) -0.02%
COc1ccc(CN(C)C(C)C(=O)NC2CCCc3ccccc32)cc1 (stereo not given) 6.36%
O=[N+]([O-])c1ccc2[nH]c3c(c2c1)CCCC3O (stereo not given) 14.8%
NS(=O)(=O)c1ccc(NC(=O)COC(=O)c2ccco2)cc1 10%
COc1ccc(CN(C)Cc2nc3cc(OC)c(OC)cc3c(=O)[nH]2)c(OC)c1 3.26%
O=C(N/N=C/c1cc([N+](=O)[O-])ccc1O)/C(=C\c1cccs1)NC(=O)c1ccccc1 -3.14%
CCNC(=O)CC1C(=O)N(c2ccc(OC)cc2)C(=S)N1CCc1ccncc1 (stereo not given) -0.76%
C=CCC1(CC=C)CCCN1C(=O)CC1C(=O)NCCN1Cc1ccccc1OC (stereo not given) 4.22%
O=C(O/N=C(/c1ccccc1)c1ccncc1)c1ccccc1[N+](=O)[O-] 4.1%
O=C(/C=C/c1ccc([N+](=O)[O-])cc1)NCCSCc1ccco1 54.6%
CCN1CCN(C(=O)CCN2C(=O)c3ccccc3C2=O)CC1 12.2%
CC1(C)CC(=O)c2c(n(S(=O)(=O)c3ccccc3)c3ccc(NS(=O)(=O)c4ccccc4)cc23)C1 -0.92%

— PubChem BioAssay AID1325 (NMMLSC, 2008)
